# System: Spodoptera litura
# Assay: Antifeedant activity against Spodoptera litura F. by choice leaf disk assay
# Assay type: functional
# Outline: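 Antifeedant value calculated from the rate of leaf consumption. A straight line was fitted to the bioassay points to obtain the ED50.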
row,SMILES,ED50
1,COc1cc2oc(C)cc(=O)c2c(OC)c1OC,0.41 umol/cm2
2,COc1ccc2c(=O)cc(C)oc2c1,>10 umol/cm2
3,COc1cc(OC)c2c(=O)cc(C)oc2c1,>10 umol/cm2
4,"Cc1ccc2c(=O)cc(C)oc2c1 [2,7-DIMETHYLCHROMONE]",0.102 umol/cm2
5,COc1ccc(-c2oc3c(OC)c(OC)c(OC)c(O)c3c(=O)c2OC)cc1 [5-HYDROXYAURANETIN],0.11 umol/cm2
6,O=c1cc(-c2ccccc2)oc2ccc(O)cc12 [6-HYDROXYFLAVONE],>10 umol/cm2
7,COc1ccc2oc(-c3ccccc3)cc(=O)c2c1 [6-METHOXYFLAVONE],0.15 umol/cm2
8,Cc1ccc2oc(-c3ccccc3)cc(=O)c2c1 [6-METHYLFLAVONE],0.035 umol/cm2
9,O=c1cc(-c2ccccc2)oc2cc(O)ccc12 [7-HYDROXYFLAVONE],>10 umol/cm2
10,COc1ccc2c(=O)ccoc2c1 [7-METHOXYCHROMONE],0.096 umol/cm2
11,COc1ccc2c(=O)cc(-c3ccccc3)oc2c1 [7-METHOXYFLAVONE],0.059 umol/cm2
12,O=c1cc(-c2ccc(O)cc2)oc2cc(O)cc(O)c12 [APIGENIN],>10 umol/cm2
13,O=c1cc(-c2ccccc2)oc2cc(O)c(O)c(O)c12 [BAICALEIN],0.96 umol/cm2
14,O=c1ccoc2ccccc12 [CHROMONE],0.168 umol/cm2
15,O=c1cc(-c2ccccc2)oc2cc(O)cc(O)c12 [CHRYSIN],2.5 umol/cm2
16,O=c1cc(-c2ccccc2)oc2ccccc12 [FLAVONE],0.11 umol/cm2
17,COc1cc(O)c2c(=O)cc(-c3ccccc3)oc2c1O [ISOWOGONIN],>10 umol/cm2
18,O=c1cc(-c2ccc(O)c(O)c2)oc2cc(O)cc(O)c12 [LUTEOLIN],>10 umol/cm2
19,COc1cc2oc(-c3ccccc3)cc(=O)c2c(O)c1OC [MOSLOFLAVONE],>10 umol/cm2
20,COc1ccc(-c2cc(=O)c3c(OC)c(OC)c(OC)c(OC)c3o2)cc1OC [NOBILETIN],5.6 umol/cm2
21,O=c1cc(-c2ccccc2)oc2c(O)c(O)cc(O)c12 [NORWOGONIN],1.52 umol/cm2
22,COc1c(O)cc2oc(-c3ccccc3)cc(=O)c2c1O [OROXYLIN A],>10 umol/cm2
23,COc1ccc(-c2cc(=O)c3c(OC)c(OC)c(OC)c(OC)c3o2)cc1 [TANGERETIN],0.28 umol/cm2
24,COc1c(O)cc(O)c2c(=O)cc(-c3ccccc3)oc12 [WOGONIN],2 umol/cm2

# Reference: ChEMBL document CHEMBL3045020, “Insect antifeedant activity of flavones and chromones against Spodoptera litura” (2003)
